ChEMBL document CHEMBL5325390, “1,2,4-Triazole-3-thione analogues with an arylakyl group at position 4 as metallo-β-lactamase inhibitors” (Bioorg Med Chem, 2022)
The source made the active and inactive calls. The rule behind the calls is not given here.

Legend:
Beta-lactamase VIM-1 = Beta-lactamase VIM-1 (Bacteria, UniProt Q8GDC1); assay: Binding affinity to VIM-1 (unknown origin) expressed in Escherichia coli BL21(DE3) assessed as inhibition constant by measuring rate of substrate hydrolysis by UV-Vis spectrophotometric analysis
Method in brief: (§1)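 Purified MBL (1–70 nM) with 150 µM imipenem or meropenem as reporter substrate, 50 mM HEPES pH 7.5, 30 °C. Hydrolysis followed by absorbance at 300 nm without and with inhibitor (0.5 µM–1 mM). Ki from the slope of v0/vi vs [I] under a competitive model, or from Dixon plots varying inhibitor and substrate. […] Triplicate, mean ± SD.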

[1] = Binding affinity to VIM-2 (unknown origin) expressed in Escherichia coli BL21(DE3) assessed as inhibition constant by measuring rate of substrate hydrolysis by UV-Vis spectrophotometric analysis; method in brief: as §1
[2] = Binding affinity to VIM-4 (unknown origin) expressed in Escherichia coli BL21(DE3) assessed as inhibition constant by measuring rate of substrate hydrolysis by UV-Vis spectrophotometric analysis; method in brief: as §1
[3] = molecular target: Metallo-beta-lactamase type 2 (Bacteria) (UniProt C7C422); assay: Inhibition of NDM1 (unknown origin) expressed in Escherichia coli BL21(DE3) assessed as substrate hydrolysis at 100 uM by UV-Vis spectrophotometric analysis relative to control
Sequence of Metallo-beta-lactamase type 2 (Bacteria) (C7C422 whole entry): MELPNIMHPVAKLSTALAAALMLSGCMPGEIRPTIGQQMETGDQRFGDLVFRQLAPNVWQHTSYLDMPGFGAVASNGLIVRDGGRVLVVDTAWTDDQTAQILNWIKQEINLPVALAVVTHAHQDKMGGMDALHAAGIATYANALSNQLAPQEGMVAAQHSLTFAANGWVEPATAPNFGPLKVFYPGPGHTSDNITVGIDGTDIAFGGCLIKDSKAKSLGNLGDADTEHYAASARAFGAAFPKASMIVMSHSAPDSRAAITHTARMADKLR
Method in brief: (§2)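 Single-point screen at 100 or 200 µM inhibitor against purified MBL (1–70 nM) with 150 µM imipenem or meropenem reporter substrate, 50 mM HEPES pH 7.5, 30 °C. Initial hydrolysis rate read by absorbance at 300 nm and compared with the uninhibited reaction. Triplicate.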

Klebsiella pneumoniae [4] = assay: Antimicrobial synergistic activity against blaVIM-1-producing multidrug-resistant Klebsiella pneumoniae 7023 clinical isolate assessed as meropenem MIC at 32 ug/ml by CLSI based broth microdilution method (reference value: 16 ug/ml); type: functional; settings: dose 32 µg/ml
Klebsiella pneumoniae [5] = assay: Antimicrobial synergistic activity against blaVIM-4-producing multidrug-resistant Klebsiella pneumoniae VA416/02 clinical isolate assessed as meropenem MIC at 32 ug/ml by CLSI based broth microdilution method (reference value: 16 ug/ml); type: functional; settings: dose 32 µg/ml
Escherichia coli = assay: Synergistic antimicrobial activity against blaNDM-1-producing multidrug-resistant Escherichia coli SI-004M clinical isolate assessed as meropenem MIC at 32 ug/ml by CLSI based microdilution method (reference value: 64 ug/ml); type: functional; settings: dose 32 µg/ml
[6] = molecular target: T1, Angiotensin-converting enzyme (Oryctolagus cuniculus) (UniProt P12822); assay: Inhibition of rabbit lung angiotensin-converting enzyme at 100 uM using Abz-Gly-Phe-(NO2)-Pro as substrate by fluorescence based microplate reader analysis relative to control; type: tissue-based
T1 sequence (whole entry): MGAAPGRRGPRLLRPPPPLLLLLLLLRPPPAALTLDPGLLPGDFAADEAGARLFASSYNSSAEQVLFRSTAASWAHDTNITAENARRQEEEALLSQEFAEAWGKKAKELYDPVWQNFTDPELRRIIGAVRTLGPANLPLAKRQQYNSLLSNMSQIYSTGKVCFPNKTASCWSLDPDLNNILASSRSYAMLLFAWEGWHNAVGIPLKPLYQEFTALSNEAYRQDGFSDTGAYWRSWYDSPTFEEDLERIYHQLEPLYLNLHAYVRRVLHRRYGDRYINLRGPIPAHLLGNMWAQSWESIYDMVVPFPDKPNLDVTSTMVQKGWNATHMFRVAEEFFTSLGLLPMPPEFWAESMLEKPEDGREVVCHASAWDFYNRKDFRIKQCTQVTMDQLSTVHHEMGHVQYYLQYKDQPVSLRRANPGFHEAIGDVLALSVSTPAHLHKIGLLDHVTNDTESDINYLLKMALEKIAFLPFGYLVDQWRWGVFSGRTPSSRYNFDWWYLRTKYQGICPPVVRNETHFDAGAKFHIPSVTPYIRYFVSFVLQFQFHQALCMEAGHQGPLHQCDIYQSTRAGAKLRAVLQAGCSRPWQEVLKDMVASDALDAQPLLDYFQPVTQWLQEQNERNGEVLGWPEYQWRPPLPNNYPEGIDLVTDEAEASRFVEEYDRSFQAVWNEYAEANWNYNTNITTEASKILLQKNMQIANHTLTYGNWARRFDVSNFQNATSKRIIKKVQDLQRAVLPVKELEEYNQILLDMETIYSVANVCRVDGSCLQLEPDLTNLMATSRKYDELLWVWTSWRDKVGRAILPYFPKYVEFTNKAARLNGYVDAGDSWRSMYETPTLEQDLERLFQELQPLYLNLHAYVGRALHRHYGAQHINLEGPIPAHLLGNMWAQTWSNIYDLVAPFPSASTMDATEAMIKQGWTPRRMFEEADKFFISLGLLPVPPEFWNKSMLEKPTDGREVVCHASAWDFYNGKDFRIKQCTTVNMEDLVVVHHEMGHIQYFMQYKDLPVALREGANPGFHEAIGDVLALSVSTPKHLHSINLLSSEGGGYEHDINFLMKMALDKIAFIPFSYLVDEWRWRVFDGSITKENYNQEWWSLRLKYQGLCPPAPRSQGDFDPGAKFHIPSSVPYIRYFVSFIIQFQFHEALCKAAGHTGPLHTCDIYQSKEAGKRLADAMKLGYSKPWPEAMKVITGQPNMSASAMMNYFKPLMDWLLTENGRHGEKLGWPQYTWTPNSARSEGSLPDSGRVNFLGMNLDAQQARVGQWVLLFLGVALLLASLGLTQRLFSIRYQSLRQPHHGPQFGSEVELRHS
Method in brief: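 Rabbit lung ACE, 1.5 mU per well, in 150 mM Tris, 750 mM NaCl, pH 8.3, with Abz-Gly-Phe(NO2)-Pro substrate. Blank-corrected fluorescence of released Abz-Gly-OH (ex 316, em 413 nm) followed up to 90 min. Test compounds at 100 µM; captopril control at 100 nM. Inhibition % = 100 − (vi/v0 × 100).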

[7] = system: metallo-β-lactamase IMP-1 (Pseudomonas aeruginosa); assay: Inhibition of IMP1 (unknown origin) expressed in Escherichia coli BL21(DE3) assessed as substrate hydrolysis at 100 uM by UV-Vis spectrophotometric analysis relative to control
[8] = molecular target: Metallo-beta-lactamase type 2 (Bacteria, UniProt C7C422); assay: Binding affinity to NDM1 (unknown origin) expressed in Escherichia coli BL21(DE3) assessed as inhibition constant by measuring rate of substrate hydrolysis by UV-Vis spectrophotometric analysis; settings: read-out: Ki; method in brief: as §1
Sequence of Metallo-beta-lactamase type 2 (C7C422 whole entry): as the sequence (C7C422 whole entry) above

[9] = system: metallo-β-lactamase VIM-2 (Pseudomonas aeruginosa); assay: Inhibition of VIM-2 (unknown origin) expressed in Escherichia coli BL21(DE3) assessed as substrate hydrolysis at 100 uM by UV-Vis spectrophotometric analysis relative to control
[10] = system: metallo-β-lactamase VIM-4 (Pseudomonas aeruginosa); assay: Inhibition of VIM-4 (unknown origin) expressed in Escherichia coli BL21(DE3) assessed as substrate hydrolysis at 100 uM by UV-Vis spectrophotometric analysis relative to control
[11] = system: metallo-β-lactamase VIM-4 (Pseudomonas aeruginosa); assay: Inhibition of VIM-4 (unknown origin) expressed in Escherichia coli BL21(DE3) assessed as substrate hydrolysis at 200 uM by UV-Vis spectrophotometric analysis relative to control
[12] = molecular target: Beta-lactamase VIM-1 (Bacteria) (UniProt Q8GDC1); assay: Inhibition of VIM-1 (unknown origin) expressed in Escherichia coli BL21(DE3) assessed as substrate hydrolysis at 100 uM by UV-Vis spectrophotometric analysis relative to control; method in brief: as §2
[13] = molecular target: Metallo-beta-lactamase type 2 (Bacteria) (UniProt C7C422); assay: Inhibition of NDM1 (unknown origin) expressed in Escherichia coli BL21(DE3) assessed as substrate hydrolysis at 200 uM by UV-Vis spectrophotometric analysis relative to control; method in brief: as §2
[14] = system: metallo-β-lactamase IMP-1 (Pseudomonas aeruginosa); assay: Inhibition of IMP1 (unknown origin) expressed in Escherichia coli BL21(DE3) assessed as substrate hydrolysis at 200 uM by UV-Vis spectrophotometric analysis relative to control
[15] = system: metallo-β-lactamase VIM-2 (Pseudomonas aeruginosa); assay: Inhibition of VIM-2 (unknown origin) expressed in Escherichia coli BL21(DE3) assessed as substrate hydrolysis at 200 uM by UV-Vis spectrophotometric analysis relative to control
[16] = molecular target: Beta-lactamase VIM-1 (Bacteria) (UniProt Q8GDC1); assay: Inhibition of VIM-1 (unknown origin) expressed in Escherichia coli BL21(DE3) assessed as substrate hydrolysis at 200 uM by UV-Vis spectrophotometric analysis relative to control; method in brief: as §2
[17] = system: metallo-β-lactamase L1 (Stenotrophomonas maltophilia); assay: Inhibition of L1 (unknown origin) expressed in Escherichia coli BL21(DE3) assessed as substrate hydrolysis at 100 uM by UV-Vis spectrophotometric analysis relative to control
[18] = Binding affinity to IMP1 (unknown origin) expressed in Escherichia coli BL21(DE3) assessed as inhibition constant by measuring rate of substrate hydrolysis by UV-Vis spectrophotometric analysis; settings: read-out: Ki; method in brief: as §1

inhibition [3] | inhibition [7] | Ki [8] | inhibition [9] | inhibition [10] | inhibition [11] | inhibition [12] | inhibition [13] | inhibition [14] | inhibition [15] | inhibition [16] | Compound | Ki (Beta-lactamase VIM-1) | Ki [1] | Ki [2] | MIC (Klebsiella pneumoniae [4]) | MIC (Klebsiella pneumoniae [5]) | MIC (Escherichia coli) | inhibition [6] | inhibition [17] | Ki [18]
– | – | 15.4 µM | 30% | < 30% | < 50% | – | – | – | – | – | S=c1[nH]nc(-c2ccccc2)n1[C@@H]1C[C@H]1c1ccccc1 | 3.1 µM | – | – | – | – | – | – | – | –
< 30% | < 30% | – | – | – | 50% | 50% | < 50% | < 50% | 50% | – | S=c1[nH]nc(-c2ccccc2)n1CCc1c[nH]c2ccccc12 | – | – | – | – | – | – | – | – | –
< 30% | < 30% | – | < 30% | < 30% | < 50% | < 30% | < 50% | < 50% | < 50% | < 50% | S=c1[nH]nc(Cc2ccccc2)n1CCc1ccccc1 | – | – | – | – | – | – | – | – | –
< 30% | – | – | – | < 30% | < 50% | 34% | < 50% | – | – | – | S=c1[nH]nc(-c2ccccc2)n1CCc1ccc(OCc2ccccc2)cc1 | – | 18.9 µM | – | – | – | – | – | – | 5.3 µM

The next lines start with the compound.

Compound | inhibition [3] | inhibition [7] | Ki [8] | inhibition [9] | inhibition [10] | inhibition [11] | inhibition [12] | inhibition [13] | inhibition [14] | inhibition [15] | inhibition [16] | Ki (Beta-lactamase VIM-1) | Ki [1] | Ki [2] | MIC (Klebsiella pneumoniae [4]) | MIC (Klebsiella pneumoniae [5]) | MIC (Escherichia coli) | inhibition [6] | inhibition [17] | Ki [18]
O=C(O)c1cccc(Cn2c(-c3ccccc3)n[nH]c2=S)c1 | < 30% | < 30% | – | – | – | – | – | – | – | – | – | 1.4 µM | 1.8 µM | 0.4 µM | 2 µg/mL | 2 µg/mL | 32 µg/mL | inactive | – | –
O=C1OC(Cn2c(Cc3ccc4ccccc4c3)n[nH]c2=S)c2ccccc21 (configuration not stated) | < 30% | 30% | – | < 30% | < 30% | < 50% | < 30% | < 50% | – | < 50% | < 50% | – | – | – | – | – | – | – | – | –
COc1ccc(O)c(-c2n[nH]c(=S)n2Cc2ccccc2)c1 | < 30% | < 30% | – | – | – | – | – | – | – | – | – | 0.59 µM | 4 µM | 1.8 µM | 2 µg/mL | 2 µg/mL | 32 µg/mL | – | 40% | –
S=c1[nH]nc(Cc2ccccc2)n1Cc1ccccc1 | < 30% | 57% | – | < 30% | < 30% | – | – | – | – | – | – | 23 µM | – | – | – | – | – | – | 40% | –
